Measurements reported in ChEMBL document CHEMBL4261600 (Eur J Med Chem, 2018).

What was measured:
[1] = Tmax in beagle dog at 10 mg/kg, po by LC-MS/MS analysis; assay type: ADME, organism-based, Canis lupus familiaris; details: in vivo
[2] = target: Calcium/calmodulin-dependent protein kinase type 1D (Homo sapiens) (UniProt Q8IU85); experiment: Binding affinity to wild-type human partial length CAMK1D (M1 to K299 residues) expressed in bacterial expression system assessed as remaining unbound target protein level at 1000 nM by Kinomescan method relative to control
Procedure, shortened: (§1)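 Profiled in a KINOMEscan binding panel with the inhibitor at a single concentration of 1 μM. Binding to each kinase was read out as percent of control, relative to a DMSO control. Strong binders were defined as those with a percent control value below 1.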

[3] = tested on: Phosphatidylinositol 4,5-bisphosphate 3-kinase catalytic subunit alpha isoform (Homo sapiens), P42336 [M1043I]; experiment: Binding affinity to human partial length PIK3CA M1043I mutant (R108 to N1068 residues) expressed in mammalian expression system assessed as remaining unbound target protein level at 1000 nM by Kinomescan method relative to control
Procedure, shortened: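 KINOMEscan competition-binding profiling across the panel of 468 kinases and mutants, with inhibitor tested at 1 μM. Binding is expressed as percent of control, with DMSO as the reference control.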

[4] = target: Cyclin-dependent kinase-like 5 (Homo sapiens) (UniProt O76039); experiment: Binding affinity to wild-type human partial length CDKL5 (M1 to S337 residues) expressed in mammalian expression system assessed as remaining unbound target protein level at 1000 nM by Kinomescan method relative to control
Procedure, shortened: (§2)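 KINOMEscan competition binding profile across a panel of 468 kinases and mutants, with the inhibitor tested at a single concentration of 1 μM. Binding is reported as percent of control, meaning signal relative to a DMSO control.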

[5] = target: Tyrosine-protein kinase JAK1 (Homo sapiens) (UniProt P23458); experiment: Binding affinity to wild-type human partial length JAK1 JH2 pseudokinase domain (R537 to D855 residues) expressed in mammalian expression system assessed as remaining unbound target protein level at 1000 nM by Kinomescan method relative to control
Procedure, shortened: (§3)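 KINOMEscan binding panel of 468 kinases/mutants. Inhibitor was tested at a single concentration of 1 μM. Binding is reported as percent of control, defined relative to a DMSO control.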

[6] = target: Calcium/calmodulin-dependent protein kinase type II subunit gamma (Homo sapiens) (UniProt Q13555); experiment: Binding affinity to wild-type human partial length CAMK2G (R9 to A303 residues) expressed in bacterial expression system assessed as remaining unbound target protein level at 1000 nM by Kinomescan method relative to control; procedure, shortened: as §2
[7] = target: Serine/threonine-protein kinase Nek3 (Homo sapiens) (UniProt P51956); experiment: Binding affinity to wild-type human full length NEK3 (M1 to R506 residues) expressed in mammalian expression system assessed as remaining unbound target protein level at 1000 nM by Kinomescan method relative to control
Procedure, shortened: (§4)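 Single-point competition binding screen across a panel of 468 kinases and mutants, with the inhibitor at 1 μM. Binding is read out as percent of a DMSO control, and targets below 1 percent control were classed as strong binders.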

[8] = target: Tyrosine-protein kinase receptor TYRO3 (Homo sapiens) (UniProt Q06418); experiment: Binding affinity to wild-type human partial length TYRO3 (S497 to T814 residues) expressed in bacterial expression system assessed as remaining unbound target protein level at 1000 nM by Kinomescan method relative to control
[9] = target: Serine/threonine-protein kinase 25 (Homo sapiens) (UniProt O00506); experiment: Binding affinity to wild-type human partial length YSK1 (V14 to H295 residues) expressed in bacterial expression system assessed as remaining unbound target protein level at 1000 nM by Kinomescan method relative to control
[10] = target: Homeodomain-interacting protein kinase 3 (Homo sapiens) (UniProt Q9H422); experiment: Binding affinity to wild-type human partial length HIPK3 (M153 to N562 residues) expressed in mammalian expression system assessed as remaining unbound target protein level at 1000 nM by Kinomescan method relative to control; procedure, shortened: as §3
[11] = target: Serine/threonine-protein kinase/endoribonuclease IRE1 (Homo sapiens) (UniProt O75460); experiment: Binding affinity to wild-type human partial length ERN1 (S551 to E852 residues) expressed in mammalian expression system assessed as remaining unbound target protein level at 1000 nM by Kinomescan method relative to control; procedure, shortened: as §3
MV4-11 = experiment: Induction of apoptosis in human MV4-11 cells assessed as decrease in c-MYC level after 2 hrs by immunoblotting analysis; assay type: functional, cell-based
[12] = target: Mitogen-activated protein kinase 11 (Homo sapiens) (UniProt Q15759); experiment: Binding affinity to wild-type human full length p38-beta (M1 to Q364 residues) expressed in bacterial expression system assessed as remaining unbound target protein level at 1000 nM by Kinomescan method relative to control; procedure, shortened: as §1
[13] = target: Tyrosine-protein kinase FRK (Homo sapiens) (UniProt P42685); experiment: Binding affinity to wild-type human partial length FRK (A215 to F503 residues) expressed in bacterial expression system assessed as remaining unbound target protein level at 1000 nM by Kinomescan method relative to control
[14] = target: Serine/threonine-protein kinase MRCK beta (Homo sapiens) (UniProt Q9Y5S2); experiment: Binding affinity to wild-type human partial length MRCKB (L56 to S417 residues) expressed in bacterial expression system assessed as remaining unbound target protein level at 1000 nM by Kinomescan method relative to control
[15] = target: Phosphatidylinositol 5-phosphate 4-kinase type-2 beta (Homo sapiens) (UniProt P78356); experiment: Binding affinity to wild-type human full length PIP5K2B (M1 to T416 residues) expressed in bacterial expression system assessed as remaining unbound target protein level at 1000 nM by Kinomescan method relative to control; procedure, shortened: as §1
[16] = tested on: ALK tyrosine kinase receptor (Homo sapiens), Q9UM73 [L1196M]; experiment: Binding affinity to wild-type human partial length ALK L1196M mutant (I1088 to E1409 residues) expressed in mammalian expression system assessed as remaining unbound target protein level at 1000 nM by Kinomescan method relative to control; procedure, shortened: as §1
[17] = target: Atypical kinase COQ8B, mitochondrial (Homo sapiens) (UniProt Q96D53); experiment: Binding affinity to wild-type human full length ADCK4 (M1 to S544 residues) expressed in bacterial expression system assessed as remaining unbound target protein level at 1000 nM by Kinomescan method relative to control; procedure, shortened: as §4
[18] = target: MAP kinase-interacting serine/threonine-protein kinase 1 (Homo sapiens) (UniProt Q9BUB5); experiment: Binding affinity to wild-type human full length MKNK1 (M1 to L424 residues) expressed in mammalian expression system assessed as remaining unbound target protein level at 1000 nM by Kinomescan method relative to control; procedure, shortened: as §4
[19] = target: Serine/threonine-protein kinase Nek4 (Homo sapiens) (UniProt P51957); experiment: Binding affinity to wild-type human full length NEK4 (M1 to F841 residues) expressed in mammalian expression system assessed as remaining unbound target protein level at 1000 nM by Kinomescan method relative to control; procedure, shortened: as §4
[20] = target: Mitogen-activated protein kinase kinase kinase kinase 4 (Homo sapiens) (UniProt O95819); experiment: Binding affinity to wild-type human partial length MAP4K4 (M1 to R310 residues) expressed in bacterial expression system assessed as remaining unbound target protein level at 1000 nM by Kinomescan method relative to control; procedure, shortened: as §3
Sequence of Mitogen-activated protein kinase kinase kinase kinase 4 (Homo sapiens) (O95819 2-1239 limits assumed): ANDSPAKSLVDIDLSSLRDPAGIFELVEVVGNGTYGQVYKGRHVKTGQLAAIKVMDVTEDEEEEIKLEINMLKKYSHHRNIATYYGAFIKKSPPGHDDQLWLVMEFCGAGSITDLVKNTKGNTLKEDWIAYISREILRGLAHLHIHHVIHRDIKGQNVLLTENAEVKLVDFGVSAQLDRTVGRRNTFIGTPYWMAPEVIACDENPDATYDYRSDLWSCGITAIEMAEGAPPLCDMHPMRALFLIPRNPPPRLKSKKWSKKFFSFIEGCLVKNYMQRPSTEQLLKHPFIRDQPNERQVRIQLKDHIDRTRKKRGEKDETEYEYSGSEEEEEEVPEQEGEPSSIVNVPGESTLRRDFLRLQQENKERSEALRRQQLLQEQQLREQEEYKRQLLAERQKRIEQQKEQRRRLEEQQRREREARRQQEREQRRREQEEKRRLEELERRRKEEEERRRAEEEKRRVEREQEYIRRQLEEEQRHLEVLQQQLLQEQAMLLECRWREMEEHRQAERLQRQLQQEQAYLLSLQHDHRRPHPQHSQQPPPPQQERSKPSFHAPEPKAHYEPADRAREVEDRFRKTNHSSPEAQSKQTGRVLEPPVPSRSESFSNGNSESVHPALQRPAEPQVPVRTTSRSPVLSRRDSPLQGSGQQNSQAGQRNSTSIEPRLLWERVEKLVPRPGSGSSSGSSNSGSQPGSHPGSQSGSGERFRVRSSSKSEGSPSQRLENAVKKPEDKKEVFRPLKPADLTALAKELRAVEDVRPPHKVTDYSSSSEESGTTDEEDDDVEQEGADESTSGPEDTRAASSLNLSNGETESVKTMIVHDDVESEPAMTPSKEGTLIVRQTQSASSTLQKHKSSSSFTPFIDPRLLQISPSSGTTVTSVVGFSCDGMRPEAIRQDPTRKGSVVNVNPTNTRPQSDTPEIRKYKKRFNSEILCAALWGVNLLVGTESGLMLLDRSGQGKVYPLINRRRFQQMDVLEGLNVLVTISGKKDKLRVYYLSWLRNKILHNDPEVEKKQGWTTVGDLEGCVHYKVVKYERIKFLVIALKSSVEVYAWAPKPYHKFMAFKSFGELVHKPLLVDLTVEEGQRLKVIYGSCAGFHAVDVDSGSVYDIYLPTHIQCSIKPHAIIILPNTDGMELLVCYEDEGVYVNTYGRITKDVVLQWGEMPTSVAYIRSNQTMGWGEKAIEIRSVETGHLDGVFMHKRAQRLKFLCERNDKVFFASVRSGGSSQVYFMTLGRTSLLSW

Sequence of Tyrosine-protein kinase receptor TYRO3 (Homo sapiens) (Q06418 whole entry, the tested form may be a part): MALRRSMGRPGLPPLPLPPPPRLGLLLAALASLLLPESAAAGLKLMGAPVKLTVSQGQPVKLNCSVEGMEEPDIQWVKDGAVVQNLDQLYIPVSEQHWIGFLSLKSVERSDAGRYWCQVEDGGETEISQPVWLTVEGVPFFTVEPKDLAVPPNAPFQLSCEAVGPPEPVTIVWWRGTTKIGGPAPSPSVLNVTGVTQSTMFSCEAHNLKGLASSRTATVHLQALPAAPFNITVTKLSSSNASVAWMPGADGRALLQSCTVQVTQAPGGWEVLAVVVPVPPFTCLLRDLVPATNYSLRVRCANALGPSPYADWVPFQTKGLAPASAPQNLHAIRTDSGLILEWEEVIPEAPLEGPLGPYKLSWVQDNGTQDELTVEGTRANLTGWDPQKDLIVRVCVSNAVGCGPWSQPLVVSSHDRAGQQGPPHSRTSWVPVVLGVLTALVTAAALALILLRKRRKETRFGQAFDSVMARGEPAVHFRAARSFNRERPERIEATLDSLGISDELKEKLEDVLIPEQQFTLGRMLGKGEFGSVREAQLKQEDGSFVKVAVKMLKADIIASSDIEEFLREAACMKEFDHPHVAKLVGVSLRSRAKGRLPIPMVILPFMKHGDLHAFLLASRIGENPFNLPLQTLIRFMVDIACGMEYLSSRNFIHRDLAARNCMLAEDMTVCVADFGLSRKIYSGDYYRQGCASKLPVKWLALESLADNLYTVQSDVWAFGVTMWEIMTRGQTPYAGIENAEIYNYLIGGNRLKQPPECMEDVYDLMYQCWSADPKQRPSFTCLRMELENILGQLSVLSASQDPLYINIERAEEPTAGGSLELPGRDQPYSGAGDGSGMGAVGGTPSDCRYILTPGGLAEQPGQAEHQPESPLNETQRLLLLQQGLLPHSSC
Sequence of Tyrosine-protein kinase JAK1 (Homo sapiens) (P23458 whole entry, the tested form may be a part): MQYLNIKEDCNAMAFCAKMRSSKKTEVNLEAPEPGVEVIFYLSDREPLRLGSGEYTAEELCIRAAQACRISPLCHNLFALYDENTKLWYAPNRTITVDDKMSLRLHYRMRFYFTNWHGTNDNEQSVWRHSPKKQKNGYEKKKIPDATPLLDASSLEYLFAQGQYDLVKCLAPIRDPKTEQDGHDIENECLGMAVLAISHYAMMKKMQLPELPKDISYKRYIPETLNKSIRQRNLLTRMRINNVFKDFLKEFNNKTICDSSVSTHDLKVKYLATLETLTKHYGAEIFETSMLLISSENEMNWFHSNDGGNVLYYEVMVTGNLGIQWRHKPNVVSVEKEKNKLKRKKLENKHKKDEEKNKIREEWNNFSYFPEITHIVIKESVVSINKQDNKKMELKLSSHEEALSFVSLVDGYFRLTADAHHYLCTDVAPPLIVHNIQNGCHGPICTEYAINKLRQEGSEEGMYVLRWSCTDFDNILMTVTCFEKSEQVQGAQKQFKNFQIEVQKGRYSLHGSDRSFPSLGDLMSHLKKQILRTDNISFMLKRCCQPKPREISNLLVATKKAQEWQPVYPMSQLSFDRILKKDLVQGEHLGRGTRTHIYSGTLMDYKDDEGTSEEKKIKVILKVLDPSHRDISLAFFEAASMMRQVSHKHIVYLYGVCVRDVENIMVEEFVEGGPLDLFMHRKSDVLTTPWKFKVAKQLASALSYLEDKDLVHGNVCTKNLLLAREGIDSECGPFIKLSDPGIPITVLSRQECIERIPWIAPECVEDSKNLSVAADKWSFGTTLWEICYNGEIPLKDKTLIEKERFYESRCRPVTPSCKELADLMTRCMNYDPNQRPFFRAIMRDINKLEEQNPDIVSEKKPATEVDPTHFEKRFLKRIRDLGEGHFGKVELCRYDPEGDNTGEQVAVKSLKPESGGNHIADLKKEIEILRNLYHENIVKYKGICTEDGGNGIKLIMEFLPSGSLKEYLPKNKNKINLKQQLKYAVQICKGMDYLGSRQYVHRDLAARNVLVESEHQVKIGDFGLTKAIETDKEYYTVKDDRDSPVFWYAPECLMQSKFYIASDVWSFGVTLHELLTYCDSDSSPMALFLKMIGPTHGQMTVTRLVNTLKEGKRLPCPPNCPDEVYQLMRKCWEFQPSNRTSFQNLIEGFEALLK
Sequence of Atypical kinase COQ8B, mitochondrial (Homo sapiens) (Q96D53 whole entry, the tested form may be a part): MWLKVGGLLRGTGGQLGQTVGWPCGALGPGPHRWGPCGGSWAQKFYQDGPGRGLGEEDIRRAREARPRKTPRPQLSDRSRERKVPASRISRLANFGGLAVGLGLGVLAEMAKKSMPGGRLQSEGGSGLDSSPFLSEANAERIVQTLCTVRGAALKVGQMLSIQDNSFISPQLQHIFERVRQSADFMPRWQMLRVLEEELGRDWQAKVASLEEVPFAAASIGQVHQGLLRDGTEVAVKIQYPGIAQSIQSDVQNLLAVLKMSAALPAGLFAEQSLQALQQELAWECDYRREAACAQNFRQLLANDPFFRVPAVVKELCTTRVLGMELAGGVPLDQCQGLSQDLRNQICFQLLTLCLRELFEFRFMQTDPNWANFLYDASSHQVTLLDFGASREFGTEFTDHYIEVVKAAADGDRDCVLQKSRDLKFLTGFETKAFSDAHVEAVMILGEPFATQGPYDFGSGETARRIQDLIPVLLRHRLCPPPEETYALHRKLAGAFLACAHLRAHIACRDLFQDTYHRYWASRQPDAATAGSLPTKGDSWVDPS
Sequence of Mitogen-activated protein kinase 11 (Homo sapiens) (Q15759 whole entry, the tested form may be a part): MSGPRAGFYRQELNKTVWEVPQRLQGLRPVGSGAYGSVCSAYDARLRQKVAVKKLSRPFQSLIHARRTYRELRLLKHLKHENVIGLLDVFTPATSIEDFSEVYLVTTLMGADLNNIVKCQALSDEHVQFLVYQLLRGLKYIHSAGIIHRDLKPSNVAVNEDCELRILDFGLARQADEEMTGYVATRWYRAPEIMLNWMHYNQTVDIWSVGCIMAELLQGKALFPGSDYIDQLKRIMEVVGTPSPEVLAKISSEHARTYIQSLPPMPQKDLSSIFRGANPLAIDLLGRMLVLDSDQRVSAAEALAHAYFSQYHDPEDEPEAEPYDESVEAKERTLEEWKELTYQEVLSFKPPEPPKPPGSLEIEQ
Sequence of Calcium/calmodulin-dependent protein kinase type 1D (Homo sapiens) (Q8IU85 whole entry, looked up, the tested form may be a part): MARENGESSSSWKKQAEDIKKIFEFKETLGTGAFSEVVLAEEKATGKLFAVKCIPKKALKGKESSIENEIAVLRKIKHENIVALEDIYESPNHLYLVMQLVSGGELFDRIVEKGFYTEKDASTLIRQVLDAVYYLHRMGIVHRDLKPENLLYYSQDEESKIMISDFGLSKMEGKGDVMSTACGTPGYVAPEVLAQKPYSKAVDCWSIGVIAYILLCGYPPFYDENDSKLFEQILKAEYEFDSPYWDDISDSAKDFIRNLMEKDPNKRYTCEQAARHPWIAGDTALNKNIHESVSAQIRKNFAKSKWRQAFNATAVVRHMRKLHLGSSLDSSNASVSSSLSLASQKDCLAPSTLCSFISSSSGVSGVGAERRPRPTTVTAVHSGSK
Sequence of Phosphatidylinositol 5-phosphate 4-kinase type-2 beta (Homo sapiens) (P78356 whole entry, the tested form may be a part): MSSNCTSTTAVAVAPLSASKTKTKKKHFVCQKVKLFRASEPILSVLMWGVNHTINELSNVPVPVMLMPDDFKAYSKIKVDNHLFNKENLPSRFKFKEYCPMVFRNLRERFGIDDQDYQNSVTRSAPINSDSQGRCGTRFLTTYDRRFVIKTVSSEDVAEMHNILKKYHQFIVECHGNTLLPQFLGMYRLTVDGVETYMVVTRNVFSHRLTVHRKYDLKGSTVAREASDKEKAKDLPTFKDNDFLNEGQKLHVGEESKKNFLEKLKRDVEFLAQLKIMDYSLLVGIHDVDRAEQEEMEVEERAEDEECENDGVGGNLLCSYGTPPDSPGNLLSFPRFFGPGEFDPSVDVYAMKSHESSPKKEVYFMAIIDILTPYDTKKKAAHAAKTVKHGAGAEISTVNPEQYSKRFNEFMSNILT

COCCN[C@H]1CC[C@H](Nc2cc(-c3csc(NCC4(C#N)CCOCC4)n3)c(Cl)cn2)CC1
Tmax [1]: 1.33 h | Activity [2]: 100% | Activity [3]: 95% | Activity [4]: 21% | Activity [5]: 57% | Activity [6]: 99% | Activity [7]: 100% | Activity [8]: 68% | Activity [9]: 92% | Activity [10]: 86% | Activity [11]: 61% | Activity (MV4-11): Dose-dependent effect | Activity [12]: 85% | Activity [13]: 96% | Activity [14]: 100% | Activity [15]: 100% | Activity [16]: 78% | Activity [17]: 65% | Activity [18]: 100% | Activity [19]: 98% | Activity [20]: 91%
